Positions of bridges follow the written chain, without caps; N, C: chain ends. Residues, ends and D or L forms follow the SMILES beside them.
What was measured:
HFF-1 [1] = assay: Cytotoxicity against human HFF1 after 24 hrs by MTT assay; assay type: cell-based; conditions: HFF-1, 24 h
In short: (§1)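 Cells seeded at 3 × 10^3 per well and grown 24 h at 37 °C in 5% CO2. Media: HUVEC in 10% FBS/EBM-2 with supplements; HFF-1 in 15% FBS/DMEM; HT-29 and MDA-MB-231 in 10% FBS/DMEM; MM96L in 10% FBS/RPMI with 2 mM L-glutamine and 1 mM pyruvate. Switched to serum-free medium, then paclitaxel 0.00075–10 μM for 24 or 48 h. MTT added 3 h, formazan taken up in DMSO, A600. Triplicate; IC50 from sigmoidal fit.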

HUVEC [2] = assay: Cytotoxicity against HUVEC after 24 hrs by MTT assay; assay type: cell-based; conditions: Homo sapiens; in short: as §1
MDA-MB-231 [3] = assay: Cytotoxicity against human MDA-MB-231 after 24 hrs by MTT assay; assay type: functional, cell-based; conditions: MDA-MB-231, 24 h; in short: as §1
Erythrocyte = assay: Hemolytic activity against human RBC after 1 hr; assay type: ADME, cell-based
In short: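 Human red blood cells exposed to test peptides at 0.003–10 μM, with melittin at 0.15–20 μM as the lysis positive control. IC50 given as mean ± SD of three biological replicates.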

MM96L [4] = assay: Cytotoxicity against human MM96L after 24 hrs by MTT assay; assay type: functional, cell-based; in short: as §1
HT-29 [5] = assay: Cytotoxicity against human HT-29 after 24 hrs by MTT assay; assay type: functional, cell-based; conditions: HT-29, 24 h; in short: as §1
HFF-1 [6] = assay: Cytotoxicity against human HFF1 after 48 hrs by MTT assay; assay type: cell-based; conditions: HFF-1, 48 h; in short: as §1
MM96L [7] = assay: Cytotoxicity against human MM96L after 48 hrs by MTT assay; assay type: functional, cell-based; in short: as §1
HUVEC [8] = assay: Cytotoxicity against HUVEC after 48 hrs by MTT assay; assay type: cell-based; conditions: Homo sapiens; in short: as §1
HT-29 [9] = assay: Cytotoxicity against human HT-29 after 48 hrs by MTT assay; assay type: functional, cell-based; conditions: HT-29, 48 h; in short: as §1
MDA-MB-231 [10] = assay: cells; conditions: Homo sapiens, MDA-MB-231, 48 h

Structure (SMILES) | IC50 (HFF-1 [1]) [nM] | IC50 (HUVEC [2]) [nM] | IC50 (MDA-MB-231 [3]) [nM] | IC50 (Erythrocyte) [µM] | IC50 (MM96L [4]) [nM] | IC50 (HT-29 [5]) [nM] | IC50 (HFF-1 [6]) [µM] | IC50 (MM96L [7]) [µM] | IC50 (HUVEC [8]) [µM] | IC50 (HT-29 [9]) [nM] | IC50 (MDA-MB-231 [10]) [nM]
CC[C@H](C)[C@@H]1NC(=O)[C@H](Cc2ccc(O)cc2)NC(=O)[C@H](CO)NC(=O)C(N)C(=O)[C@H](CC(N)=O)NC(=O)[C@H](CCCCN)NC(=O)[C@H](CCCCN)NC(=O)[C@@H]2CSSC[C@@H]3NC(=O)[C@H](CCCCN)NC(=O)CNC(=O)[C@H](CCC(N)=O)NC(=O)[C@H](C(C)C)NC(=O)[C@@H]4CSSC[C@H](NC(=O)[C@H]([C@@H](C)O)NC(=O)[C@H](CSSC[C@H](NC1=O)C(=O)NCC(=O)N[C@@H](CCC(=O)O)C(=O)N[C@@H]([C@@H](C)O)C(=O)N4)NC(=O)CNC(=O)[C@@H]1CCCN1C(=O)[C@H]([C@@H](C)O)NC(=O)[C@H](Cc1ccc(O)cc1)NC3=O)C(=O)N[C@@H](CO)C(=O)N[C@@H](Cc1c[nH]c3ccccc13)C(=O)N1CCC[C@H]1C(=O)N[C@@H]([C@@H](C)CC)C(=O)N2 (stereo partly drawn) | 2100 | 1600 | 950 | > 10 | 1300 | 5900 | – | – | – | – | –
CC[C@H](C)[C@@H]1NC(=O)[C@H](C)NC(=O)[C@H](CO)NC(=O)[C@H](CO)NC(=O)[C@H]([C@@H](C)CC)NC(=O)[C@@H]2CSSC[C@@H]3NC(=O)[C@H](C(C)C)NC(=O)[C@H](CCCCN)NC(=O)[C@H](CO)NC(=O)[C@H](CCCCN)NC(=O)[C@@H]4CSSC[C@H](NC(=O)[C@H](CO)NC(=O)[C@H](CCC(=O)O)NC(=O)CNC(=O)[C@H](CSSC[C@H](NC(=O)CNC1=O)C(=O)N[C@@H](CO)C(=O)N4)NC(=O)[C@@H]1CCCN1C(=O)[C@H]([C@@H](C)CC)NC(=O)CNC(=O)[C@H](CC(N)=O)NC(=O)[C@H](CCCNC(=N)N)NC(=O)[C@H](Cc1ccc(O)cc1)NC3=O)C(=O)N[C@@H](C(C)C)C(=O)N[C@@H](Cc1c[nH]c3ccccc13)C(=O)N[C@@H]([C@@H](C)CC)C(=O)N1CCC[C@H]1C(=O)N2 (cyclo(AIGCSCKSKVCYRNGIPCGESCVWIPCISS); disulfide 4-18, 6-22, 11-27) | 1300 | 350 | 1500 | 36 | 650 | 870 | – | – | – | – | –
CC[C@H](C)[C@@H]1NC(=O)[C@@H]2CCCN2C(=O)[C@H](CC(C)C)NC(=O)CNC(=O)[C@H](CC(N)=O)NC(=O)[C@H](CCCCN)NC(=O)[C@H](Cc2ccc(O)cc2)NC(=O)[C@@H]2CSSC[C@@H]3NC(=O)[C@H](CCCCN)NC(=O)CNC(=O)[C@H](CC(C)C)NC(=O)[C@H](CC(C)C)NC(=O)[C@@H]4CSSC[C@H](NC(=O)[C@H](CO)NC(=O)[C@H](CSSC[C@H](NC1=O)C(=O)NCC(=O)N[C@@H](CCC(=O)O)C(=O)N[C@@H]([C@@H](C)O)C(=O)N4)NC(=O)CNC(=O)[C@@H]1CCCN1C(=O)[C@H]([C@@H](C)O)NC(=O)[C@H](Cc1ccc(O)cc1)NC3=O)C(=O)N[C@@H](CCCNC(=N)N)C(=O)N[C@@H](CCCNC(=N)N)C(=O)N1CCC[C@H]1C(=O)N[C@@H](C(C)C)C(=O)N2 (cyclo(CGETCLLGKCYTPGCSCRRPVCYKNGLPI); disulfide 1-15, 5-17, 10-22) | 1900 | 2600 | 2300 | > 10 | 1100 | – | – | – | – | – | –
CC[C@H](C)[C@@H]1NC(=O)[C@@H]2CCCN2C(=O)[C@H](CCCCN)NC(=O)CNC(=O)[C@H](CC(N)=O)NC(=O)[C@H](CCCCN)NC(=O)[C@H](Cc2ccc(O)cc2)NC(=O)[C@H](CS)NC(=O)[C@H](CC(C)C)NC(=O)[C@H](C(C)C)NC(=O)[C@H](CCCNC(=N)N)NC(=O)[C@H](CCCCN)NC(=O)CNC(=O)[C@@H]2CSSC[C@@H]3NC(=O)[C@H]([C@@H](C)O)NC(=O)[C@H](CCC(=O)O)NC(=O)CNC(=O)[C@H](CSSC[C@H](NC(=O)CNC(=O)[C@@H]4CCCN4C(=O)[C@H]([C@@H](C)O)NC(=O)[C@H](Cc4ccc(O)cc4)NC(=O)[C@H](CS)NC(=O)[C@H](CCCCN)NC(=O)CNC(=O)[C@H](CC(C)C)NC(=O)[C@H](CC(C)C)NC3=O)C(=O)N[C@@H]([C@@H](C)O)C(=O)N2)NC1=O (cyclo(CGETCLLGKCYTPGCTCGKRVLCYKNGKPI); disulfide 1-15, 5-17) | 1700 | 2800 | 4400 | – | 930 | – | – | – | – | – | –
CC[C@H](C)[C@@H]1NC(=O)[C@@H]2CCCN2C(=O)[C@H](CC(C)C)NC(=O)CNC(=O)[C@H](CC(N)=O)NC(=O)[C@H](CCCCN)NC(=O)[C@H](Cc2ccc(O)cc2)NC(=O)[C@@H]2CSSC[C@@H]3NC(=O)[C@H](CCCCN)NC(=O)CNC(=O)[C@H](Cc4ccccc4)NC(=O)[C@H](C(C)C)NC(=O)[C@@H]4CSSC[C@H](NC(=O)[C@H](CO)NC(=O)[C@H](CSSC[C@H](NC1=O)C(=O)NCC(=O)N[C@@H](CCC(=O)O)C(=O)N[C@@H]([C@@H](C)O)C(=O)N4)NC(=O)CNC(=O)[C@@H]1CCCN1C(=O)[C@H]([C@@H](C)O)NC(=O)[C@H](CC(N)=O)NC3=O)C(=O)N[C@@H](CCCNC(=N)N)C(=O)N[C@@H](CCCNC(=N)N)C(=O)N1CCC[C@H]1C(=O)N[C@@H]([C@@H](C)CC)C(=O)N2 (cyclo(CGETCVFGKCNTPGCSCRRPICYKNGLPI); disulfide 1-15, 5-17, 10-22) | > 3000 | > 3000 | > 10000 | > 10 | > 3000 | > 10000 | – | – | – | – | –
CC[C@H](C)[C@H](NC(=O)CN)C(=O)NCC(=O)N[C@@H](C)C(=O)N[C@H](C(=O)N[C@@H](CC(C)C)C(=O)N[C@@H](CCCCN)C(=O)N[C@H](C(=O)N[C@@H](CC(C)C)C(=O)N[C@H](C(=O)N[C@H](C(=O)NCC(=O)N[C@@H](CC(C)C)C(=O)N1CCC[C@H]1C(=O)N[C@@H](C)C(=O)N[C@@H](CC(C)C)C(=O)N[C@H](C(=O)N[C@@H](CO)C(=O)N[C@@H](Cc1c[nH]c2ccccc12)C(=O)N[C@H](C(=O)N[C@@H](CCCCN)C(=O)N[C@@H](CCCNC(=N)N)C(=O)N[C@@H](CCCCN)C(=O)N[C@@H](CCCNC(=N)N)C(=O)N[C@@H](CCC(N)=O)C(=O)N[C@@H](CCC(N)=O)C(N)=O)[C@@H](C)CC)[C@@H](C)CC)[C@@H](C)O)[C@@H](C)O)C(C)C)C(C)C [MELITTIN] | – | – | – | 0.96 | – | – | – | – | – | – | –
CC(=O)O[C@H]1C(=O)[C@@]2(C)[C@H]([C@H](OC(=O)c3ccccc3)[C@]3(O)C[C@H](OC(=O)[C@H](O)[C@@H](NC(=O)c4ccccc4)c4ccccc4)C(C)=C1C3(C)C)[C@]1(OC(C)=O)CO[C@@H]1C[C@@H]2O [PACLITAXEL] | > 10000 | > 10000 | 200 | – | > 10000 | 70 | > 10 | > 10 | > 10 | 10 | 1

— ChEMBL document CHEMBL4266037, “Discovery and Characterization of Cyclotides from Rinorea Species” (J Nat Prod, 2018)
